Only some compounds are listed: those with a hit (about 1.9% of all), similar ones and a draw of the others.
pCIP destab: compounds decreasing mouse p/CIP protein stability; Q05BA5; 290,000 tested, 0.01% active; decrease of EGFP signal, % at 10 µM; F442A p/CIP-EGFP cells, EGFP fluorescence, 16 h;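 active means EGFP signal decrease of at least 30% at 10 µM or well 3 SD below plate mean, unless failing retest; inactive means the rest, including hits failing retest or dose response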
SUMO HTRF inh: inhibitors of human SUMOylation (UBC9) | P63279 | HTRF SUMOylation assay, SAE1/SAE2 + UBC9, in vitro | inhibition, % at 35 µM | 290,000 tested, 0.36% active; in the data active means inhibition above about 50%, passing the limit was not always enough
Target sequence (P63279 whole entry, looked up): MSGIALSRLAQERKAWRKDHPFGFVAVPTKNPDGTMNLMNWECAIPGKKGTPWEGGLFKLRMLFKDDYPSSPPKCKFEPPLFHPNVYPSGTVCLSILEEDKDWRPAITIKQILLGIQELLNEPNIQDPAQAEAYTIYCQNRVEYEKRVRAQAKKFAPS
VIM-2 inhibitor: blocks Pseudomonas aeruginosa VIM-2 metallo-beta-lactamase. purified VIM-2, nitrocefin hydrolysis, epi-absorbance fluorescence. inhibition, % at 5.6 µM. 290,000 tested, 0.89% active. AID 1527;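 active means inhibition above the mean of all tested compounds plus 3 SD, cutoff set per screening run, cut at about 7.5% in these data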;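 further: red hydrolysis product quenches plate fluorescence so inhibitors raise well fluorescence; 0% = enzyme with DMSO and 100% = DMSO without enzyme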
Fh CTSL1 inh: blocks F. hepatica cathepsin L1 in PFM18AAP counter-screen | recombinant F. hepatica cathepsin L1, Z-Leu-Arg-MCA fluorescence | inhibition, % at 5.96 µM | 300,000 tested, 0.49% active | AID 1906;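 active means inhibition above the mean of all tested compounds plus 3 SD, set per screening campaign, cut at about 17% in these data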;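 further: 0% = plate median of test compound wells and 100% = 1 µM Z-Phe-Ala-diazomethylketone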
T cell modulator: T cell immune modulators affecting CD8 T cell-vesicle binding | response (vesicle binding), % at 7 µM | 2C CD8+ T cell-vesicle binding, flow cytometry; hits give low values | 330,000 tested, 0.068% active | AID 2052;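 active means response, share of CD8 T cells binding vesicles, and their 90th percentile fluorescence all below set limits, cut at about 80% in these data, passing the limit was not always enough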;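 further: values below 100% mean blocked vesicle binding to the CD8+ T cells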
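Incubation: binding step 1.5 h, 37 °C, antibody labelling 20 min, ice; system: murine 2C transgenic CD8+ T lymphocytes; technique: cytometric PE anti-B7-1 and Alexa647 anti-CD8 signals after 1% paraformaldehyde fixation; also added: QL9-charged Drosophila Ld/ICAM-1/B7-1 vesicles; control set: naked versus QL9-loaded vesicles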
IMP-1 inh-1: inhibitors of Pseudomonas aeruginosa IMP-1 metallo-beta-lactamase; AID 1556; inhibition, % at 5.6 µM; 290,000 tested, 0.45% active; purified IMP-1, nitrocefin hydrolysis, epi-absorbance fluorescence;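 active means inhibition above the mean plus 3 SD of all compounds in the same screening run, cut at about 4.5% in these data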;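 further: 0% = IMP-1 with DMSO and 100% = DMSO wells lacking enzyme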
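system = purified recombinant IMP-1 beta-lactamase | amount = 0.2 nM IMP-1, as dispensed | medium = HEPES buffer pH 7.1 with ZnSO4 and Brij 35 | times = 25 °C, 15 min preincubation, 25 min reaction | detection = plate fluorescence quenching by hydrolysis product, ex 480/em 530 nm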
IMP-1 inh-2: selectivity counter-screen for VIM-2 inhibitors: IMP-1 metallo-beta-lactamase inhibitors. shares compounds with VIM-2 inhibitor. purified IMP-1, nitrocefin hydrolysis, epi-absorbance fluorescence. inhibition, % at 5.6 µM. 1,300 tested, under 10 active; call rule not given here;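 further: 0% = enzyme with vehicle and 100% = vehicle without enzyme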
VIM-2 FRET inh: counter-screen for VIM-2 inhibitors: epi-absorbance artifacts via FRET; 1,300 tested, 23% active; purified VIM-2, CCF2 FRET substrate hydrolysis; shares compounds with VIM-2 inhibitor; AID 1857; inhibition, % at 5.6 µM;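 active means inhibition above the mean of all tested compounds plus 3 SD, cut at about 19% in these data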;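 further: 0% = VIM-2 plus DMSO and 100% = no enzyme wells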
TEM-1 counter: TEM-1 inhibition, counter-screen for VIM-2 inhibitors | shares compounds with VIM-2 inhibitor | Purified TEM-1, nitrocefin hydrolysis, epi-absorbance fluorescence | inhibition, % at 5.6 µM | 1,300 tested, 3% active;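 active means inhibition above that campaign's mean inhibition plus 3 SD, cut at about 0.46% in these data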;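 further: 0% = TEM-1 with DMSO and 100% = TEM-1 with 100 µM potassium clavulanate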
Target sequence (P62593 whole entry, looked up): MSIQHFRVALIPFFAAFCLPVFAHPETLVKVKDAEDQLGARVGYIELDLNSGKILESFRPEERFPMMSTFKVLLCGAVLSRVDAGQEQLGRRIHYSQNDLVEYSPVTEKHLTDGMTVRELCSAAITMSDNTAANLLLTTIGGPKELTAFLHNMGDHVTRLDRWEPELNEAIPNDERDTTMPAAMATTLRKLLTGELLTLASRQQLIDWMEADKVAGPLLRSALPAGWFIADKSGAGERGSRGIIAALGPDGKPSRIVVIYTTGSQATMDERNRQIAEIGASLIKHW
VIM-2 inh conf: confirmation of P. aeruginosa VIM-2 metallo-beta-lactamase inhibitors. shares compounds with VIM-2 inhibitor. purified VIM-2, nitrocefin hydrolysis, epi-absorbance. inhibition, % at 5.6 µM. 1,300 tested, 96% active;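 active means inhibition of the VIM-2 beta-lactamase enzyme above about 11% from the earlier first-round screen, limit read from the data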;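 further: 0% = VIM-2 with DMSO and 100% = buffer wells without enzyme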
* marks the source's active call; other numbers are inactive results; . = not tested or not shown.

SMILES	pCIP destab	SUMO HTRF inh	VIM-2 inhibitor	Fh CTSL1 inh	T cell modulator	IMP-1 inh-1	IMP-1 inh-2	VIM-2 FRET inh	TEM-1 counter	VIM-2 inh conf
CNc1cc(C)c(C#N)c2nc3ccccc3n12	-5.6	10.0	23.8*	-1.3	522.0	-4.8	-3.0	2.3	-6.5	35.4*
CSC1=N/C(=C/c2ccc(-n3cncn3)cc2)C(=O)N1	4.6	17.4	14.1*	4.1	392.6	0.8	-2.9	-2.0	-9.0	54.9*
c1ccc(CN2CCN(CCCNc3ccc4nnc(-c5ccccc5)n4n3)CC2)cc1	6.6	-5.9	62.4*	0.2	334.4	-2.0	-0.2	4.0	0.8*	76.1*
CC(C)(C)OC(=O)NCCCCCc1nnc(SCc2c(F)cccc2Cl)o1	6.4	-6.6	-3.3	10.0	210.4	-5.5	.	.	.	.
NC(=O)CC(NC(=O)Cc1ccc(Cl)cc1)c1ccc(NC2CCCCCCC2)c([N+](=O)[O-])c1 (stereo not given)	1.1	-0.3	-2.6	-1.4	869.6	-2.0	.	.	.	.
Cn1ccnc1SCC(=O)Nc1ccc2nc(SCC(=O)NC3CC3)sc2c1	-4.1	17.5	12.7*	-1.2	286.4	-1.6	-3.2	36.1*	-5.5	25.1*
COCCNC(=O)CN(C(=O)Cn1nnc2ccccc21)c1cc(C)cc(C)c1	-0.1	15.2	-1.7	4.7	465.8	-0.8	.	.	.	.
c1ccc(N2CCN(c3nc(-c4ccccn4)nc4ccccc34)CC2)cc1	-10.3	-83.1	42.0*	5.7	232.3	-4.8	-4.4	-46.6	-5.1	63.6*
Cc1cc(-c2[nH]nc3c2C(c2cccc(O)c2)C(C#N)=C(N)O3)c(C)s1 (stereo not given)	-13.9	14.5	3.0	-2.4	346.9	6.8*	.	.	.	.
O=C1c2cccc3cccc(c23)C(=O)N1c1nncs1	1.5	13.8	12.9*	-0.9	310.4	-0.1	-2.8	4.1	-3.2	24.4*
Cc1cc(O)ccc1C1(c2ccc(O)cc2C)OC(=O)c2ccccc21	-6.7	6.5	-0.1	-0.5	257.9	-2.4	.	.	.	.
COc1ccc(OC)c(CNC(=O)CCn2nc(C)c3c(C)n(-c4ccccc4)nc3c2=O)c1	-2.3	-5.3	-1.6	1.8	203.6	-1.8	.	.	.	.
CC(=O)N1c2ccc(S(=O)(=O)N(C)CC(=O)Nc3ccccc3C)cc2CC1C (stereo not given)	12.7	.	-4.1	2.6	53.6	4.8*	.	.	.	.
CCOc1ccc2c(c1)c1nnc(SCC(=O)N3CCCCC3C)nc1n2C (stereo not given)	-24.3	-11.1	0.9	4.7	539.0	0.4	.	.	.	.
CCN(CC)CCNC(=O)c1cc2c(=O)n(C)c3ccccc3c2n1C	10.9	-0.9	19.6*	-0.3	25.9	-3.8	-2.6	1.9	-5.0	30.8*
Cc1cc(N/N=C/c2ccc(N(C)C)cc2)c2ccccc2n1	-12.9	3.3	4.0	-3.3	212.0	-3.4	.	.	.	.
Fc1ccccc1-c1n[nH]c(=S)n1CC1CCCO1 (stereo not given)	-2.7	6.5	35.2*	1.0	23.8	-2.5	-3.5	60.6*	-5.8	44.3*
Nc1nonc1C(=O)NCCN=Cc1ccccc1O	1.6	8.2	-3.5	2.9	220.2	-0.5	.	.	.	.
COCCNC(=O)c1cc2c(=O)n(C)c3ccccc3c2n1C	6.8	0.6	14.0*	1.5	190.5	-4.3	-3.0	2.1	-6.9	22.2*
CC(C)OCCOc1ccc2oc(-c3ccco3)cc(=O)c2c1	5.5	46.0	-1.2	3.3	174.1	-1.3	.	.	.	.
CCN(CC)CCCNC(=O)c1cc2c(=O)n(C)c3ccccc3c2n1C	-6.0	5.8	22.1*	-1.6	287.1	-2.4	-3.1	0.9	-5.3	30.5*
